# Assay outcomes (PubChem BioAssay)
# SIAE inh: blocks human sialic acid acetylesterase | Q9HAT2 | SIAE FP-Rh probe binding, fluorescence polarization | inhibition, % at 9.66 µM | actives 0.69% (n = 370,000) | AID 1053197;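 active means inhibition above a cutoff: mean of compounds within the control limits plus 3 SD of those, cut at about 17% in these data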;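 further: 0% = plate median of compound wells and 100% = probe without SIAE protein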
# HTRA1 inh: inhibitors of human serine peptidase HTRA1; Q92743; recombinant HTRA1, FP-rhodamine activity-based probe, fluorescence polarization; inhibition, % at 5.96 µM; actives 0.5% (n = 340,000); in the data active means inhibition above about 36%;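 further: 0% = enzyme with DMSO and 100% = wells lacking enzyme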
# TCR-CD3 inh: inhibitors of human TCR-CD3 interaction; TAMRA-labeled TCR probe fluorescence, biochemical; inhibition, % at 9.4 µM; actives 0.37% (n = 360,000); AID 651800;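 further: recombinant mutant TCR 2C K166C tagged with TAMRA read by polarization; 0% = receptor in buffer alone and 100% = receptor with positive control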
# Tn7 DDE FP: inhibitors of Tn7 peptide binding to human fibrin DD(E) | P02675 | FP displacement of FITC-Tn7 peptide from fibrin DD(E); 0% = median of compound wells per plate | inhibition, % at 8.3 µM | actives 0.13% (n = 370,000) | AID 720508;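 active means inhibition above the mean of compounds falling within the control limits plus 3 SD of them, cut at about 14% in these data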;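 further: 0% = plate median of compound wells and 100% = 10 µM Aha-Tn7 peptide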
# Target sequence (P02675 whole entry, looked up): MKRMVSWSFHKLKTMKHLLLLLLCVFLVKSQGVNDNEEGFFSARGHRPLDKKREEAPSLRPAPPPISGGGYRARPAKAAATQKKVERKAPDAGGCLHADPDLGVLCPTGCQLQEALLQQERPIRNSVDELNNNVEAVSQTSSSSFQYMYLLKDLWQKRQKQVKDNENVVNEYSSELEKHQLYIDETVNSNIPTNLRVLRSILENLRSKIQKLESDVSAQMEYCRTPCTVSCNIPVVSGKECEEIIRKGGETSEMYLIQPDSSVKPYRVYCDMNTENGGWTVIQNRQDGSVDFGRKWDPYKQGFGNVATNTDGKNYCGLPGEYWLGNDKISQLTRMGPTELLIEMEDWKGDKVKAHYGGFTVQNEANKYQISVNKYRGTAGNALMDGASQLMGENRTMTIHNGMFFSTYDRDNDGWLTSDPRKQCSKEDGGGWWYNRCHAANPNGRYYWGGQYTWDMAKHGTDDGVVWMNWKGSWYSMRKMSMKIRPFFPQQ
#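 Assay system: human fibrin DD(E). Input: DD(E) 2 µM final. Medium: Tris buffer with calcium and detergent, pH 7.8. Compound dosing: single point at 8.3 µM. Timing: 10 min plus 3 h, room temperature. Technique: fluorescence polarization of the labelled Tn7 tracer. Read-out: percent inhibition. Replicates: singlicate testing.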
# ABHD4 inh: inhibits mouse alpha/beta hydrolase domain 4; inhibition, % at 8.92 µM; actives 0.54% (n = 370,000); purified mABHD4, FP-Rh probe fluorescence polarization;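 active means inhibition exceeding the mean over every tested compound plus 3 SD, cut at about 30% in these data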;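 further: 0% = plate median of compound wells and 100% = S159A mutant with DMSO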
# Target sequence (Q8VD66 whole entry, looked up, the tested form may be a part): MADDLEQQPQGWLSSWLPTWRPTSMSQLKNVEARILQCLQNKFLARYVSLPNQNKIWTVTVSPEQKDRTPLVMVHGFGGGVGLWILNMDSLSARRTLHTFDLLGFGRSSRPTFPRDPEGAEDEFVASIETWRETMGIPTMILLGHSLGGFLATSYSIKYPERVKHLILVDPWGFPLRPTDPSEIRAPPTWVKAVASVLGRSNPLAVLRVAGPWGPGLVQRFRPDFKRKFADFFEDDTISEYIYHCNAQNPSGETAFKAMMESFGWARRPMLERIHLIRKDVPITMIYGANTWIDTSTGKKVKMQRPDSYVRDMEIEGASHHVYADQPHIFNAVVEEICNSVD
#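 Test system: mouse ABHD4 enzyme, wild type. Reagent: FP-Rh fluorescent activity-based probe, added after compound pre-incubation. Timing: pre-incubation 45 min, probe exposure 60 min, at 25 °C. Technique: FP readout, ex 525 nm / em 598 nm. Benchmarks: high control S159A mutant with DMSO, low control median of compound wells.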
# Tn6 DDE FP: disrupts Tn6 cyclic peptide binding to fibrin D-Dimer-E complex | P02675 | Fibrin DD(E) TRITC-Tn6 fluorescence polarization displacement | inhibition, % at 8.3 µM | actives 0.21% (n = 370,000);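 active means inhibition above a per-campaign cutoff: mean of compounds within control limits plus 3 SD, cut at about 15% in these data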;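 further: 0% = median of all compound wells on the plate and 100% = blocking peptide control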
# HTRA1 conf: HTRA1 (human) inhibition, confirmation; shares compounds with HTRA1 inh; recombinant HTRA1, FP-rhodamine activity-based probe, fluorescence polarization; inhibition, % at 5.96 µM; actives 66% (n = 1,600);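 active means mean inhibition over three repeats above a set limit taken from the earlier primary screen, cut at about 37% in these data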;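 further: 0% = HTRA1 with DMSO and 100% = wells lacking HTRA1; inhibitors block probe binding so polarization drops and inhibition rises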
# BSA probe FL: counter-screen for TCR-CD3 interaction inhibitors: BSA probe; inhibition, % at 9.4 µM; shares compounds with TCR-CD3 inh; TAMRA-labeled BSA probe fluorescence counterscreen; actives 10% (n = 1,200); AID 652035; in the data active means inhibition above about 23%;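 further: 0% = buffer low control and 100% = reference high control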
# TCR-CD3 conf: confirmation of human TCR-CD3 interaction inhibitors; shares compounds with TCR-CD3 inh; TAMRA-labeled TCR probe fluorescence binding assay; inhibition, % at 9.4 µM; actives 48% (n = 1,200); AID 652036
# Tn7 DDE conf: confirmation of inhibitors of Tn7 binding to human fibrin DD(E); AID 720628; FP displacement of TRITC-Tn7 peptide from DD(E); 0% set at plate's compound-well median; actives 5% (n = 460); shares compounds with Tn7 DDE FP; inhibition, % at 8.3 µM;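 active means inhibition above the campaign cutoff, the mean of compounds within control limits plus 3 SD, cut at about 14% in these data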;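 further: 100% = median FP of high control wells holding Aha-Tn7 inhibitor peptide; displacers lower polarization since freed probe rises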
# DDE Tn7 FP ctr: counter-screen hit for Tn7 peptide-fibrin DD(E) binding disruption. shares compounds with Tn7 DDE FP. TRITC-Tn7 probe displacement, fluorescence polarization. inhibition, % at 8.3 µM. actives 3% (n = 460). AID 720633;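 active means inhibition above the cutoff, the mean of compounds lying between the control bounds plus 3 SD of those compounds, cut at about 17% in these data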;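 further: 0% = median of compound sample wells and 100% = excess unlabeled Aha-Tn7 peptide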
# Tn6 DDE ctr: counter-screen for inhibitors of Tn6 peptide binding to fibrin DD(E) | shares compounds with Tn6 DDE FP | TRITC-Tn6 fluorescence polarization displacement; 0% = median of compound wells, not DMSO | inhibition, % at 8.3 µM | actives 2% (n = 680) | AID 720621;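 active means inhibition above the mean of test compounds lying between the control limits plus 3 SD of those, cut at about 14% in these data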;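 further: 0% = median of compound wells and 100% = wells with Aha-Tn7 blocking peptide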
# DDE Tn6 confirm: confirmation of inhibitors of Tn6 binding to human fibrin DD(E). FP displacement of TRITC-Tn6 peptide from DD(E); 0% = per-plate median of test wells. actives 10% (n = 680). shares compounds with Tn6 DDE FP. inhibition, % at 8.3 µM;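 active means inhibition above the mean of compounds lying within the control limits plus 3 SD, cut at about 16% in these data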;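 further: 100% = high control wells holding a competing inhibitor peptide at 10 µM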
# mABHD4 conf: confirmation of mouse ABHD4 inhibitors; purified mABHD4, FP-Rh probe fluorescence polarization; inhibition, % at 8.92 µM; shares compounds with ABHD4 inh; AID 720658; actives 55% (n = 1,800);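 active means mean inhibition across replicates above the hit cutoff set in the primary screen, cut at about 30% in these data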;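 further: 0% = wild-type ABHD4 with DMSO and 100% = catalytically dead S159A mutant with DMSO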
# SIAE inh conf: human SIAE inhibition, confirmation; SIAE FP-Rh activity-based probe, fluorescence polarization; actives 13% (n = 2,300); inhibition, % at 9.66 µM; shares compounds with SIAE inh;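 active means mean inhibition of the replicates above the hit cutoff set in the primary screen, cut at about 17% in these data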;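 further: 0% = SIAE with DMSO and probe and 100% = probe without SIAE; inhibitors lower polarization as more probe stays unbound to SIAE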
# An asterisk follows results filed as active; . = not tested or not shown; + = active, no number. An excerpt weighted towards active compounds, which were near 1.8% of everything screened. Unless noted, no stated cut-off is given here; in the data, active means inhibition above about 19%; inactive means the rest.
SMILES,SIAE inh,HTRA1 inh,TCR-CD3 inh,Tn7 DDE FP,ABHD4 inh,Tn6 DDE FP,HTRA1 conf,SIAE inh conf,others
Cc1cc2nc3c(=O)[nH]c(=S)[nH]c3nc2cc1NC(=O)C(F)(F)F,21.4*,45.7*,70.4*,15.7*,65.1*,4.2,3.0,8.5,BSA probe FL=-1.8;TCR-CD3 conf=8.6;Tn7 DDE conf=-7.1;DDE Tn7 FP ctr=-10.0;mABHD4 conf=18.4
O=C(O)c1cccc(S(=O)(=O)Nc2ccc(-c3ccccc3)cc2)c1,-5.9,-10.0,2.8,4.0,8.4,-1.2,.,.,
CCNc1ccc2noc3c2c1C(=O)c1ccccc1-3,97.8*,123.1*,126.1*,16.8*,121.9*,+,112.3*,91.4*,BSA probe FL=+;TCR-CD3 conf=186.6*;Tn7 DDE conf=53.3*;DDE Tn7 FP ctr=93.2*;Tn6 DDE ctr=53.3*;DDE Tn6 confirm=93.2*;mABHD4 conf=116.0*
CC(C)c1ccccc1OCC(=O)Nc1ccccc1C(=O)N1CCOCC1,8.5,8.7,3.8,-4.6,-2.0,8.0,.,.,
CN1C(=O)C(=O)N2C(=C[C@]3(c4c[nH]c5ccccc45)c4ccccc4N[C@H]23)C1=O,9.0,.,.,-0.3,-2.6,-1.5,.,.,
COCCN=c1scc(-c2ccco2)n1/N=C/c1ccc(O)c(O)c1O,28.3*,67.9*,25.8*,0.0,60.3*,-4.4,78.0*,-3.6,BSA probe FL=-28.2;TCR-CD3 conf=23.8*;mABHD4 conf=61.5*
Cn1c(=O)c(NCCO)c2c3c(cccc31)C(=O)c1ccccc1-2,57.8*,60.2*,71.3*,-8.1,93.2*,37.2*,71.9*,117.2*,BSA probe FL=116.6*;TCR-CD3 conf=79.5*;mABHD4 conf=85.0*
Cc1nn(C(C)C(=O)NCCCN2CCCCCC2)c(=O)c2cc3sccc3n12 (stereo not drawn),1.9,2.3,7.6,-2.1,-6.7,0.1,.,.,
COc1cc(C(C[N+](=O)[O-])c2c(C)cc3ccccn23)ccc1O (stereo not drawn),18.8*,40.3*,6.6,-2.0,30.4*,4.0,39.6*,6.1,mABHD4 conf=13.4
O=C(Cc1c[nH]c2ccccc12)Nc1ccc(Nc2cccnc2)c(-c2cccc(Cl)c2)c1,9.5,.,-4.1,0.7,18.0,3.5,.,.,
Cc1cccc(NS(=O)(=O)c2ccc(C)c(C(=O)NCC(c3cccs3)N3CCOCC3)c2)c1 (stereo not drawn),3.5,-1.9,11.4,9.8,-0.5,1.3,.,.,
COc1ccc(C(C(=O)N(C)C2CCCC2)N(Cc2ccc(F)cc2)C(=O)c2csc(-c3ccccc3)n2)cc1OC (stereo not drawn),-4.0,.,.,5.9,-1.4,-5.5,.,.,
CC(=O)NC(c1ccc(N(C)C)cc1)c1cc(Cl)c2cccnc2c1O (stereo not drawn),23.2*,65.0*,1.1,-2.8,29.7*,-9.7,82.0*,24.1*,mABHD4 conf=32.7*
COc1ccc2c(c1)CN1C(=O)N(Cc3ccccc3)S(=O)(=O)CC21 (stereo not drawn),-10.7,.,.,-4.9,-7.3,-1.4,.,.,
CCCC(=O)NC(c1ccc(OC)c(OC)c1)c1cc(Cl)c2cccnc2c1O (stereo not drawn),19.7*,46.4*,-2.5,-3.1,7.1,1.9,66.1*,11.6,
CN(C)N1C(N)=C(C#N)C(c2ccc(Br)cc2)C2=C1CC(C)(C)CC2=O (stereo not drawn),-5.6,-3.3,-0.9,2.6,-7.7,-11.1,.,.,
O=c1ccc2c(-c3ccccc3)c3ccc(O)cc3oc-2c1,36.3*,60.3*,-39.7,-6.6,43.0*,68.1*,61.3*,35.7*,Tn6 DDE ctr=53.3*;DDE Tn6 confirm=38.2*;mABHD4 conf=81.3*
COc1ccc(C(NC(C)=O)c2cc(Cl)c3cccnc3c2O)cc1 (stereo not drawn),19.1*,70.5*,-4.0,-2.0,7.4,-0.4,79.9*,19.5*,
CCCCCCCCC[n+]1cccc2c3ccccc3ccc21,.,11.0,.,.,.,.,.,.,
O=C1/C(=C\c2ccc(O)c(O)c2)C(c2ccccc2)=NN1c1ccccc1,28.0*,58.0*,4.3,-7.0,27.9,-0.8,97.1*,10.6,
O=C1c2ccccc2-c2onc3ccc(N4CCCC4)c1c23,76.3*,91.4*,110.8*,32.5*,99.4*,100.4*,27.3,56.4*,BSA probe FL=186.0*;TCR-CD3 conf=144.8*;Tn7 DDE conf=6.3;DDE Tn7 FP ctr=93.2*;Tn6 DDE ctr=6.3;DDE Tn6 confirm=93.2*;mABHD4 conf=70.1*
Cc1cc(NC(=O)CSCC(=O)N(C)Cc2cccc(Cl)c2)no1,-3.5,-3.9,5.0,0.0,-8.1,-5.4,.,.,
Cc1cc(CNC(=O)c2cccc(OC3CCN(S(=O)(=O)N(C)C)CC3)c2)on1,2.8,4.4,7.1,-4.6,-0.6,-9.3,.,.,
C=CCOc1c(Cl)cc(CNCCC)cc1Cl,1.2,-2.9,-4.0,7.5,5.6,12.1,.,.,
CN(C(=S)Nc1ccccc1)c1ccccc1,2.5,-0.5,5.1,-6.4,7.6,4.4,.,.,
Oc1ccc(/C=N/N(c2ccccc2)c2ccccc2)c(O)c1O,20.3*,68.3*,10.2,1.2,39.2*,-4.1,78.9*,-30.4,mABHD4 conf=30.4*
Cc1ccc2sc(NNC(=O)c3cc(=O)c4ccccc4o3)nc2c1C,25.4*,69.8*,-9.8,9.1,40.9*,-1.0,131.6*,33.1*,mABHD4 conf=59.2*
COC(=O)[C@]12C[C@H](CC(=O)N3CCSCC3)C(=O)N(Cc3ccccc3)C1=C[C@H](C1CCCC1)O[C@@H]2C,-2.3,.,0.1,7.7,-5.6,11.2,.,.,
CCOc1ccc(-n2c(C)cc(/C=N\NC(=O)CC(=O)NC3CCCCC3)c2C)cc1,3.5,1.7,10.9,-3.5,2.9,-12.9,.,.,
